# Shown are actives, neighbours in structure and some others; about 4.6% of the full set was active somewhere.
# TAAR1 antag = human TAAR1 antagonism | Q96RJ0 | CHO RD-HGA16 TAAR1, Fluo-8 calcium fluorescence, antagonist | inhibition, % at 3 µM | actives 1.5% (n = 360,000);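 active = inhibition above a per-plate cutoff, the mean inhibition of test compounds on that plate plus 3 SD, cut at about 49% in these data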;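 note: 0% = DMSO plus EC80 beta-PEA response and 100% = DMSO alone without agonist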
#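 Test system: RD-HGA16 CHO cells with stable hTAAR1 and Gα16 / Probe or stimulus: EC80 β-phenethylamine stimulus / Times: seeding 17-24 h prior, 75-min 37 °C, 30-min RT dye loading / Detection: Fluo-8 calcium-sensitive fluorescence / Read-out basis: % inhibition scaled between DMSO and EC80 PEA controls / Repeats: singlicate, one well per test compound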
# OX1R antag-1 = human HCRTR1 antagonism; actives 0.43% (n = 330,000); AID 434989; CHO/OX1R cells, Fluo-8 calcium fluorescence, orexin A; inhibition, % at 5 µM; O43613;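 active = inhibition above its plate's threshold, mean inhibition of all tested compounds on the plate plus 3 SD, cut at about 37% in these data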;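 note: 0% = orexin A challenge wells and 100% = SB-334867-A antagonist wells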
# GPR7 antag = antagonists of human GPR7 (neuropeptides B/W receptor 1); inhibition, % at 4.4 µM; GPR7-expressing cells, fluorescence antagonist assay; actives 1.1% (n = 290,000); P48145; in the data active = inhibition above about 16%, passing the limit was not always enough;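 note: cells stimulated with the agonist NPW; 0% = agonist with vehicle and 100% = vehicle without agonist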
# Target sequence (P48145 whole entry, looked up): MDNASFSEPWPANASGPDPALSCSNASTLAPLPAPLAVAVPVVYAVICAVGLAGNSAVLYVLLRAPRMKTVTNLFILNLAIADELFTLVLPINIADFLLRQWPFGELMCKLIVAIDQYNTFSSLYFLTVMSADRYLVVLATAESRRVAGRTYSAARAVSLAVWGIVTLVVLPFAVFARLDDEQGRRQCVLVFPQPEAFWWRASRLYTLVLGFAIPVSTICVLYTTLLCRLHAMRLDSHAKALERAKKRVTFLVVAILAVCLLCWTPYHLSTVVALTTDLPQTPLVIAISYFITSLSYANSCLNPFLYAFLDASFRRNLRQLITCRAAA
# CHO parental Ca = counter-screen for OX1R antagonists: effect in parental CHO cells. actives 0.63% (n = 330,000). AID 463079. inhibition, % at 5.6 µM. parental CHO-K1, ATP-induced calcium, Fluo-8 fluorescence;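 active = inhibition above that plate's mean sample inhibition plus 3 SD, cut at about 26% in these data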;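 note: 0% = ATP-challenged DMSO wells and 100% = DMSO wells without ATP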
#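 Material: Parental CHO cells | Reagent: ATP | Compound dosing: Single nominal dose of 5.6 µM per compound | Detection: Intracellular calcium via Fluo-8 no-wash fluorescent dye | Read-out: % inhibition of ATP-induced calcium mobilization | Benchmarks: Low control ATP plus DMSO, high control DMSO only | Replicates: Singlicate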
# TAAR1 ag = agonists of human TAAR1; Q96RJ0; CHO RD-HGA16 TAAR1, Fluo-8 calcium fluorescence; vehicle wells 0%, saturating PEA agonist 100%; activation, % at 3 µM; actives 0.99% (n = 360,000); AID 624467;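 active = activation above the mean activation of all test compounds in the run plus 3 SD, cut at about 38% in these data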
#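 Benchmarks: low control DMSO, high control PEA (EC100); System: CHO RD-HGA16 cells carrying human TAAR1 plus Gα16; Detection: Fluo-8 fluorescence, 5 s baseline then 140 s kinetic read; Schedule: 17-24 h plating, Fluo-8 75 min 37 °C, 30 min RT; Read-out basis: % activation from peak over basal fluorescence ratio, DMSO-to-PEA scaled.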
# OX1R antag-2 = antagonists of human orexin 1 receptor (OX1R); O43613; inhibition, % at 6.6 µM; actives 1.8% (n = 330,000); OX1R-expressing cells, FRET antagonist read-out; in the data active = inhibition mostly above about 38%, no sharp cut-off; inactive = mostly below about 40%;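 note: 0% = agonist challenge alone and 100% = reference antagonist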
# The depositor's hits bear a star; . = no result shown.
SMILES,TAAR1 antag,OX1R antag-1,GPR7 antag,CHO parental Ca,TAAR1 ag,OX1R antag-2
Cc1ccc(S(=O)(=O)N2[C@@H](c3cccc(Cl)c3)C(C(=O)O)=CC[C@H]2c2ccc(Cl)cc2)cc1,52.2*,30.5,.,-0.6,3.6,73.9*
COCCCNC(=O)c1cc2cc3cc(OC)ccc3nc2o1,-4.1,-6.0,-5.4,-8.6,1.6,9.8
O=C1CCCN1CCCNc1ncccc1[N+](=O)[O-],-9.6,-7.9,-5.6,6.2,-2.5,42.9*
COc1cc(/C=C/C(=O)OCC(=O)Nc2nnc(-c3ccccc3)o2)cc(OC)c1OC,9.5,-38.0,.,-15.1,0.0,72.0*
Cc1cc(=O)[nH]c(SCC(=O)Nc2ccc(F)cc2)c1C#N,5.1,-12.5,-4.3,-6.1,10.7,29.1
CCCCn1nnnc1C1(C)CCC(=O)N1CCc1ccc(OC)c(OC)c1 (stereo unspecified),14.9,.,.,.,2.7,.
O=C(COc1ccc(Cl)cc1Cl)Nc1ccccc1NS(=O)(=O)c1cccs1,-0.2,-10.8,-12.3,19.5,5.6,52.1*
Cc1ccc(Oc2ccccc2NC(=O)CSCC(=O)Nc2cc(C)on2)cc1,-13.7,-10.3,.,-6.0,3.9,29.0
NC(=O)[C@@H]1CCCN1C(=O)[C@@H](Cc1cnc[nH]1)NC(=O)[C@@H]1CCC(=O)N1,-16.0,-2.3,.,-2.3,3.7,3.6
C#CCNC(=O)C[C@H]1C[C@@]2(C(=O)OC)C(=C[C@H](COCc3ccccc3)O[C@@H]2C)N(CCC2=CCCCC2)C1=O,-5.3,.,.,.,-0.8,.
O=c1c2c([N+](=O)[O-])cc([N+](=O)[O-])cc2sn1-c1ccc(Br)cc1,.,-11.2,0.0,-4.9,.,18.9
COc1ccccc1N1C(=O)c2cccc3c(N(C)CCO)ccc(c23)C1=O,8.3,3.6,-11.1,8.2,22.0,4.0
Cc1cc(NCc2ccccn2)nc2ccccc12,-5.4,-32.8,0.5,-6.6,10.3,2.9
O=C(O)c1ccc(C(=O)c2ccc3c(c2)C(=O)N(CCO)C3=O)cc1,-2.6,-3.8,-13.0,9.0,1.6,74.1*
CCCCC(CC)CNC(=O)C1CC=CCC1C(=O)O (stereo unspecified),3.8,-8.0,-4.6,-2.2,37.5*,8.6
CCN1CCN(C(=O)C2CCN(S(=O)(=O)c3ccc(Br)cc3)CC2)CC1,-20.7,.,-2.1,.,4.0,.
O=C1C2C3C=CC(C3)C2C(=O)N1CCc1ccccc1 (stereo unspecified),-4.8,-6.1,-2.5,-6.5,0.2,24.0
CCN(CC)CCNC(=O)c1ccc(NC(=O)c2ccc(S(=O)(=O)N(C)c3ccccc3OC)cc2)cc1,-3.5,.,.,.,1.7,.
COc1ccc(CN(C)C(=O)c2ccc(Oc3ccccc3)cc2)cc1F,32.3,-27.5,12.5,-3.7,1.4,12.8
O=C(O)CCc1ccc(S(=O)(=O)NCCc2ccccc2)cc1,23.7,-11.0,-2.5,0.9,37.5*,4.4
O=C(Nc1ccccc1F)C1CCCN(S(=O)(=O)c2cccc3cccnc23)C1 (stereo unspecified),17.1,-24.8,6.7,-32.8,5.3,35.1*
COCCCN1C(=O)c2ccc(C(=O)OCC(=O)N3CCN(c4ccccc4)CC3)cc2C1=O,-29.9,2.3,.,-3.3,3.2,46.3*
CC(C)(C)S(=O)N1Cc2cc(C(=O)NCCCN3CCOCC3)nc(-c3cccc(-c4cc5ccccc5o4)c3)c2[C@@H]1CCO (stereo partly specified),55.3*,.,.,.,20.6,.
O=C(Nc1cccc([N+](=O)[O-])c1)c1cc2ccccc2cc1O,2.7,23.8,8.9,36.1*,11.8,50.8*
CC1C=CCC2C(=O)N(c3cccc(C(=O)Nc4ccc(Br)cc4)c3)C(=O)C12 (stereo unspecified),49.8*,-6.3,2.3,-13.8,3.7,21.8
COc1cccc(CCNc2ccc(N3C(=O)CC(C)C3=O)cc2[N+](=O)[O-])c1 (stereo unspecified),-5.5,-23.9,8.0,-8.9,0.2,30.0

# Screens from PubChem BioAssay.
